# Results reported in ChEMBL document CHEMBL3621107, “Ring fusion strategy for synthesis and lead optimization of sulfur-substituted anthra[1,2-c][1,2,5]thiadiazole-6,11-dione derivatives as promising scaffold of antitumor agents” (Eur J Med Chem, 2015).
# Assays:
# Assay type in all cases: functional
# A549 = test: Cytotoxicity against human A549 cells assessed as cell growth at 10 uM after 48 hrs by SRB assay relative to control; settings: A549, 48 h, read-out: Activity
# Procedure, shortened: (§1)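 First-stage NCI-60 screen by the NCI Developmental Therapeutics Program. Each compound was tested once at a single concentration of 10 μM against the 60-cell-line panel. Growth percentage was reported for each cell line.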
# [1] = Cytotoxicity against human Hs578T cells assessed as cell growth at 10 uM after 48 hrs by SRB assay relative to control; settings: Hs-578T, read-out: Activity; procedure, shortened: as §1
# IGROV-1 = test: Cytotoxicity against human IGROV1 cells assessed as cell growth at 10 uM after 48 hrs by SRB assay relative to control; settings: IGROV-1, 48 h, read-out: Activity; procedure, shortened: as §1
# RPMI-8226 = test: Cytotoxicity against human RPMI8226 cells assessed as cell growth at 10 uM after 48 hrs by SRB assay relative to control; settings: RPMI-8226, 48 h, read-out: Activity
# Procedure, shortened: (§2)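 First-stage NCI DTP one-dose screen against the 60 human tumour cell line panel. Compounds were tested at a single 10 μM level, and results are given as growth percentage.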
# SK-MEL-5 = test: Cytotoxicity against human SK-MEL-5 cells assessed as cell growth at 10 uM after 48 hrs by SRB assay relative to control; settings: SK-MEL-5, 48 h, read-out: Activity; procedure, shortened: as §2
# SK-MEL-28 = test: Cytotoxicity against human SK-MEL-28 cells assessed as cell growth at 10 uM after 48 hrs by SRB assay relative to control; settings: SK-MEL-28, 48 h, read-out: Activity; procedure, shortened: as §2
# SF-539 = test: Cytotoxicity against human SF539 cells assessed as cell growth at 10 uM after 48 hrs by SRB assay relative to control; settings: SF-539, 48 h, read-out: Activity; procedure, shortened: as §2
# NCI-H460 = test: Cytotoxicity against human NCI-H460 cells assessed as cell growth at 10 uM after 48 hrs by SRB assay relative to control; settings: NCI-H460, 48 h, read-out: Activity; procedure, shortened: as §2
# SF-268 = test: Cytotoxicity against human SF268 cells assessed as cell growth at 10 uM after 48 hrs by SRB assay relative to control; settings: SF-268, 48 h, read-out: Activity; procedure, shortened: as §2
# NCI-H522 = test: Cytotoxicity against human NCI-H522 cells assessed as cell growth at 10 uM after 48 hrs by SRB assay relative to control; settings: NCI-H522, 48 h, read-out: Activity; procedure, shortened: as §2
# UACC-257 = test: Cytotoxicity against human UACC257 cells assessed as cell growth at 10 uM after 48 hrs by SRB assay relative to control; settings: UACC-257, 48 h, read-out: Activity
# Procedure, shortened: (§3)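 NCI-60 one-dose screen run by NCI DTP: each cell line exposed to a single 10 µM dose, and percentage growth recorded against untreated growth.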
# CAKI-1 = test: Cytotoxicity against human Caki1 cells assessed as cell growth at 10 uM after 48 hrs by SRB assay relative to control; settings: CAKI-1, 48 h, read-out: Activity; procedure, shortened: as §1
# OVCAR-8 = test: Cytotoxicity against human OVCAR8 cells assessed as cell growth at 10 uM after 48 hrs by SRB assay relative to control; settings: OVCAR-8, 48 h, read-out: Activity; procedure, shortened: as §2
# HCT-116 = test: Cytotoxicity against human HCT116 cells assessed as cell growth at 10 uM after 48 hrs by SRB assay relative to control; settings: HCT-116, 48 h, read-out: Activity; procedure, shortened: as §1
# HCT-15 = test: Cytotoxicity against human HCT15 cells assessed as cell growth at 10 uM after 48 hrs by SRB assay relative to control; settings: HCT-15, 48 h, read-out: Activity; procedure, shortened: as §1
# SK-MEL-2 = test: Cytotoxicity against human SK-MEL-2 cells assessed as cell growth at 10 uM after 48 hrs by SRB assay relative to control; settings: SK-MEL-2, 48 h, read-out: Activity; procedure, shortened: as §2
# CCRF-CEM = test: Cytotoxicity against human CCRF-CEM cells assessed as cell growth at 10 uM after 48 hrs by SRB assay relative to control; settings: read-out: Activity; procedure, shortened: as §1
# NCI-H226 = test: Cytotoxicity against human NCI-H226 cells assessed as cell growth at 10 uM after 48 hrs by SRB assay relative to control; settings: NCI-H226, 48 h, read-out: Activity; procedure, shortened: as §2
# UO-31 = test: Cytotoxicity against human UO31 cells assessed as cell growth at 10 uM after 48 hrs by SRB assay relative to control; settings: UO-31, 48 h, read-out: Activity; procedure, shortened: as §3
# MCF7 = test: Cytotoxicity against human MCF7 cells assessed as cell growth at 10 uM after 48 hrs by SRB assay relative to control; settings: MCF7, 48 h, read-out: Activity; procedure, shortened: as §1
# COLO 205 = test: Cytotoxicity against human COLO205 cells assessed as cell growth at 10 uM after 48 hrs by SRB assay relative to control; settings: COLO 205, 48 h, read-out: Activity; procedure, shortened: as §1
# RXF 393 = test: Cytotoxicity against human RXF393 cells assessed as cell growth at 10 uM after 48 hrs by SRB assay relative to control; settings: RXF 393, 48 h, read-out: Activity; procedure, shortened: as §2
# DU-145 = test: Cytotoxicity against human DU145 cells assessed as cell growth at 10 uM after 48 hrs by SRB assay relative to control; settings: DU-145, 48 h, read-out: Activity; procedure, shortened: as §1
# HOP-92 = test: Cytotoxicity against human HOP92 cells assessed as cell growth at 10 uM after 48 hrs by SRB assay relative to control; settings: HOP-92, 48 h, read-out: Activity; procedure, shortened: as §1
# HOP-62 = test: Cytotoxicity against human HOP62 cells assessed as cell growth at 10 uM after 48 hrs by SRB assay relative to control; settings: HOP-62, 48 h, read-out: Activity; procedure, shortened: as §1
# OVCAR-4 = test: Cytotoxicity against human OVCAR4 cells assessed as cell growth at 10 uM after 48 hrs by SRB assay relative to control; settings: OVCAR-4, 48 h, read-out: Activity; procedure, shortened: as §2
# KM12 = test: Cytotoxicity against human KM12 cells assessed as cell growth at 10 uM after 48 hrs by SRB assay relative to control; settings: KM12, 48 h, read-out: Activity; procedure, shortened: as §1
# MDA-MB-231 = test: Cytotoxicity against human MDA-MB-231 cells assessed as cell growth at 10 uM after 48 hrs by SRB assay relative to control; settings: MDA-MB-231, 48 h, read-out: Activity; procedure, shortened: as §2
# NCI-H322M = test: Cytotoxicity against human NCI-H322M cells assessed as cell growth at 10 uM after 48 hrs by SRB assay relative to control; settings: read-out: Activity; procedure, shortened: as §2
# NCI/ADR-RES = test: Cytotoxicity against human NCI/ADR-RES cells assessed as cell growth at 10 uM after 48 hrs by SRB assay relative to control; settings: read-out: Activity; procedure, shortened: as §2
Compound,growth at 10 µM (A549) [%],growth at 10 µM [1] [%],growth at 10 µM (IGROV-1) [%],growth at 10 µM (RPMI-8226) [%],growth at 10 µM (SK-MEL-28) [%],growth at 10 µM (SF-539) [%],growth at 10 µM (NCI-H460) [%],growth at 10 µM (SF-268) [%],growth at 10 µM (NCI-H522) [%],growth at 10 µM (UACC-257) [%],growth at 10 µM (CAKI-1) [%],growth at 10 µM (OVCAR-8) [%],growth at 10 µM (HCT-116) [%],growth at 10 µM (HCT-15) [%],growth at 10 µM (SK-MEL-2) [%],growth at 10 µM (CCRF-CEM) [%],growth at 10 µM (NCI-H226) [%],growth at 10 µM (UO-31) [%],growth at 10 µM (MCF7) [%],growth at 10 µM (COLO 205) [%],other results
O=C1c2ccccc2C(=O)c2c1cc(Cl)c1nsnc21,103,72.5,52.5,27.8,132,109,100,37,89.5,76.1,96.5,-4.57,48.1,96.8,0.21,-41.8,100,80.2,65.4,99.1,growth at 10 µM (SK-MEL-5): 72.5%; growth at 10 µM (RXF 393): 71.9%; growth at 10 µM (DU-145): 97%; growth at 10 µM (HOP-92): -52.2%; growth at 10 µM (HOP-62): 75.8%; growth at 10 µM (OVCAR-4): -75%; growth at 10 µM (KM12): 95.9%; growth at 10 µM (MDA-MB-231): -23.4%; growth at 10 µM (NCI-H322M): 108%
O=C1c2ccccc2C(=O)c2c1cc(Sc1ccccc1)c1nsnc21,106,95.9,84.4,78.2,127,107,101,102,94.9,92.8,89,82.3,90.1,93.9,112,15.7,102,80.1,94.9,118,growth at 10 µM (SK-MEL-5): 85.7%; growth at 10 µM (RXF 393): 114%; growth at 10 µM (DU-145): 103%; growth at 10 µM (HOP-92): 118%; growth at 10 µM (HOP-62): 110%; growth at 10 µM (OVCAR-4): 57.8%; growth at 10 µM (KM12): 99.5%; growth at 10 µM (MDA-MB-231): 66.7%; growth at 10 µM (NCI-H322M): 101%
O=C1c2ccccc2C(=O)c2c1cc(SCc1ccccc1)c1nsnc21,102,60,43.9,43.2,95,68.3,92,56,78.9,58.9,73.8,6.01,53.1,54.7,-3.95,0.65,101,73.8,56.4,103,growth at 10 µM (SK-MEL-5): 22.5%; growth at 10 µM (NCI/ADR-RES): 62.3%; growth at 10 µM (RXF 393): 68.1%; growth at 10 µM (DU-145): 82.2%; growth at 10 µM (HOP-92): -14.4%; growth at 10 µM (HOP-62): 83.7%; growth at 10 µM (OVCAR-4): -68.2%; growth at 10 µM (KM12): 103%; growth at 10 µM (MDA-MB-231): -13.4%; growth at 10 µM (NCI-H322M): 98.4%
O=C1c2ccccc2C(=O)c2c1cc(Sc1ccc(Cl)cc1)c1nsnc21,104,103,84.9,90.2,130,107,103,105,93.4,95.5,87,88.6,98.2,98.1,109,79.3,104,79.5,86.1,121,growth at 10 µM (NCI/ADR-RES): 102%; growth at 10 µM (RXF 393): 118%; growth at 10 µM (DU-145): 117%; growth at 10 µM (HOP-92): 94.8%; growth at 10 µM (HOP-62): 102%; growth at 10 µM (OVCAR-4): 76.8%; growth at 10 µM (KM12): 102%; growth at 10 µM (MDA-MB-231): 89%; growth at 10 µM (NCI-H322M): 99.5%
